Assay [1] concerns the target T1, Polyunsaturated fatty acid lipoxygenase ALOX15 (Oryctolagus cuniculus, UniProt P12530).
T1 sequence (P12530 whole entry): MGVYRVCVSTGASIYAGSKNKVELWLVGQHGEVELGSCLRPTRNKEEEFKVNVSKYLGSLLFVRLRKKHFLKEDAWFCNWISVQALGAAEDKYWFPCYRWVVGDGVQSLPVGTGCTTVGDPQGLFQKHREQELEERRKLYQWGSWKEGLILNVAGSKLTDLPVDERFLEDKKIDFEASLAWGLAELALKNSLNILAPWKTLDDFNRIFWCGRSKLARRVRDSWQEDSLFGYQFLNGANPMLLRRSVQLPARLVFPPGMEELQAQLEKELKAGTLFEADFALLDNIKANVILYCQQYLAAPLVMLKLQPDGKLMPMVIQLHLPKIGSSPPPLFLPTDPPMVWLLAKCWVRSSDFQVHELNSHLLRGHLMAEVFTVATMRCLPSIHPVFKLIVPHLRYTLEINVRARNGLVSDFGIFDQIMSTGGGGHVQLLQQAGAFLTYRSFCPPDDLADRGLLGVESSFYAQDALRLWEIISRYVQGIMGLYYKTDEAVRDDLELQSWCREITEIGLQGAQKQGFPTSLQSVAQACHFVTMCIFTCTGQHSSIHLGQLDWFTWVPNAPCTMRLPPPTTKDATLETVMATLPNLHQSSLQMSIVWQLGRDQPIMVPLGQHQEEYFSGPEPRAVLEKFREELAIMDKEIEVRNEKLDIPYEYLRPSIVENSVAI
Nature of the assay: Inhibitory concentration against rabbit reticulocyte 15-lipoxygenase with substrate arachidonic acid. The method in brief: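 Purified rabbit reticulocyte 15-LO, isolated from phenylhydrazine-treated rabbits, with arachidonic acid as the substrate. IC50 comes from a colorimetric read-out in which the 15-HPETE product oxidizes Fe²⁺ under mildly acidic conditions. Many values were also verified by the spectrophotometric diene-formation rate (A₂₃₄).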

In assay [2] the target is T1, Polyunsaturated fatty acid lipoxygenase ALOX15. The assay is described as follows: Inhibitory concentration against isolated rabbit reticulocyte 15-lipoxygenase measured in the presence of linoleic acid. The method, boiled down:
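15-LO was purified from reticulocytes of phenylhydrazine-treated rabbits. Linoleic acid was the substrate. In a colorimetric assay, the 13-HPODE product oxidizes Fe²⁺ under mildly acidic conditions, and IC50 is derived from this. Many values were also checked spectrophotometrically by the rate of diene formation (A₂₃₄).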

A word on the IC50: it is the concentration that gives 50% inhibition. Consider `COc1ccc(-c2ccc(S(=O)(=O)NCCc3c[nH]c4ccccc34)cc2)cc1`, for which the IC50 in assay [1] is 1.09 µM; in assay [2], 1.5 µM.
As to `CCCCc1ccc(S(=O)(=O)NCCc2c(-c3ccc(OC)cc3)[nH]c3ccccc23)cc1`, the IC50 in assay [2] worked out at 0.11 µM.
Consider `CN(C)c1cccc2c(S(=O)(=O)NCCc3c[nH]c4ccccc34)cccc12`, for which the half-inhibitory concentration (IC50) in assay [2] amounted to 3.73 µM.
For the compound `CCCCCc1ccc(S(=O)(=O)NCCc2c[nH]c3ccccc23)cc1`, the IC50 in assay [1] came out at 1.02 µM; in assay [2] it was 0.42 µM.
The corresponding values for `CCCCCc1ccc(S(=O)(=O)NCCc2c(-c3ccc4oc5ccccc5c4c3)[nH]c3ccccc23)cc1` are 0.071 µM and 0.01 µM.
The corresponding values for `CN(CCO)C(=O)c1ccc(S(=O)(=O)NCCc2c(-c3cc4ccccc4o3)[nH]c3ccccc23)cc1` are 4.05 µM and 0.44 µM.
Consider `CCCCNC(=O)c1ccc(S(=O)(=O)NCCc2c(-c3cc4ccccc4o3)[nH]c3ccccc23)cc1`, for which the IC50 in assay [1] was 0.112 µM; in assay [2], 0.042 µM.
As for `O=S(=O)(NCCc1c(-c2cc3ccccc3o2)[nH]c2ccccc12)c1ccc(Br)cc1`, the half-maximal inhibitory concentration (IC50) is 0.161 µM in assay [1] and 0.03 µM in assay [2].
On the same counts, the results for `CCCCCc1ccc(S(=O)(=O)NCCc2c(-c3cc(OC)ccc3OC)[nH]c3ccccc23)cc1` are 0.132 µM and 0.028 µM.
For `Cc1ccccc1-c1ccc(S(=O)(=O)NCCc2c[nH]c3ccccc23)cc1`, the IC50 in assay [1] amounted to 0.46 µM; in assay [2] it was 0.92 µM.
The corresponding values for `CCCCCc1ccc(S(=O)(=O)NCCc2c(-c3cnc4ccccc4c3)[nH]c3ccccc23)cc1` are 0.05 µM and 0.013 µM.
The corresponding values for `CCCCCc1ccc(S(=O)(=O)NCCc2c(-c3cc4ccccc4o3)n(C)c3ccccc23)cc1` are 1.42 µM and 0.143 µM.
Consider `CCCCCc1ccc(S(=O)(=O)NCCc2c[nH]c3ccc(F)cc23)cc1`, for which, in assay [1], the IC50 came to 6.3 µM.
The same measure, in the same setting: as for `Cc1ccc(-c2ccc(S(=O)(=O)NCCc3c[nH]c4ccccc34)cc2)cc1`, the figure is 0.47 µM.
As to `CCCCCc1ccc(S(=O)(=O)NCCc2c[nH]c3c(C)cccc23)cc1`, 3.3 µM corresponded to half-maximal inhibition in assay [1] (IC50).
On to `O=S(=O)(NCCc1c(-c2cc3ccccc3o2)[nH]c2ccccc12)c1ccc(-c2ccncc2)cc1`, for which the results for the half-maximal inhibitory concentration (IC50) in assay [1] and in assay [2] were 0.179 µM and 0.047 µM, respectively.
On the same counts, the results for `CCCCCc1ccc(S(=O)(=O)NCCc2c(-c3ccc(C(F)(F)F)cc3)[nH]c3ccccc23)cc1` are 0.132 µM and 0.011 µM.
The corresponding values for `CCc1ccc(S(=O)(=O)NCCc2c[nH]c3ccccc23)cc1` are over 10 µM and over 10 µM.
Regarding `O=C(Nc1ccccc1)c1ccc(S(=O)(=O)NCCc2c(-c3cc4ccccc4o3)[nH]c3ccccc23)cc1`, the IC50 in assay [1] was 0.051 µM; in assay [2] it was 0.015 µM.
`COc1ccc(NC(=O)c2ccc(S(=O)(=O)NCCc3c(-c4cc5ccccc5o4)[nH]c4ccccc34)cc2)cc1`: the IC50 in assay [1] was 0.026 µM; in assay [2], 0.011 µM.
For the compound `COc1ccc(-c2[nH]c3ccccc3c2CCNS(=O)(=O)c2ccc(-c3ccccc3)cc2)cc1`, the figures for the IC50 in assay [1] and in assay [2] were 0.247 µM and 0.027 µM, respectively.
In the case of `CCCCCc1ccc(S(=O)(=O)N2CCC(c3c[nH]c4ccccc34)C2)cc1` (stereo not given), in assay [2], the concentration for half-maximal inhibition (IC50) was over 10 µM.
Same read-out and setting: the value for `COc1ccc(-c2[nH]c3ccccc3c2CCNS(=O)(=O)c2ccc(C(=O)O)cc2)cc1` was over 10 µM.
In assay [1], `CCCCCc1ccc(S(=O)(=O)NCCc2c[nH]c3cc(F)ccc23)cc1` showed an IC50 of 2.9 µM.
Turning to `CCCCCc1ccc(S(=O)(=O)N(C)CCc2c[nH]c3ccccc23)cc1`, the IC50 in assay [2] was over 10 µM.
Consider `CC1=C(CC/C(C)=C/CC/C(C)=C/Cc2cc(O)ccc2O)C(C)(C)CCC1` [JASPAQUINOL], for which the concentration for half-maximal inhibition (IC50) in assay [2] came out at 0.3 µM.
`CCCCCc1ccc(S(=O)(=O)NC(C)Cc2c[nH]c3ccccc23)cc1` (stereo not given): in assay [2], the IC50 was determined as 1.6 µM.
In assay [1], `CCCCCc1ccc(S(=O)(=O)NCCc2c[nH]c3ccc(C)cc23)cc1` yielded an IC50 of 3.9 µM.
For the compound `CCCCCc1ccc(S(=O)(=O)NCCc2c[nH]c3ccc(-c4ccc[nH]4)cc23)cc1`, in assay [2], the IC50 amounted to 0.78 µM.

Values taken from ChEMBL document CHEMBL1142013, “Tryptamine and homotryptamine-based sulfonamides as potent and selective inhibitors of 15-lipoxygenase” (Bioorg Med Chem Lett, 2005).
